Results of several laboratories.
Lines come from different studies, so protocols differ.
HSP90B1: Endoplasmin (HSP90B1, Canis lupus familiaris, UniProt P41148)
BACE1: Beta-secretase 1 (BACE1, Homo sapiens, UniProt P56817)
Delta-aminolevulinic acid dehydratase C162A/K59N: Delta-aminolevulinic acid dehydratase (Homo sapiens, UniProt P13716, C162A/K59N)

| target | read-out | mode | technique | pH | notes | IC50 | SMILES |
| --- | --- | --- | --- | --- | --- | --- | --- |
| Melanocortin receptor 3 (MC3R, Homo sapiens, UniProt P41968) | ligand displacement | – | radioligand | – | – | 1.2 µM | CC(=O)N[C@H]1CSSC[C@@H](C(=O)N[C@@H](Cc2c[nH]c3ccccc23)C(N)=O)NC(=O)[C@H](Cc2ccccc2)NC(=O)[C@H](CCCNC(=N)N)NC1=O |
| Vasopressin V2 receptor (AVPR2, Homo sapiens, UniProt P30518) | calcium signal | antagonist | – | – | – | 31.1 µM | CCC(C)n1ncn(-c2ccc(N3CCN(c4ccc(OCC5COC(Cn6cncn6)(c6ccc(Cl)cc6Cl)O5)cc4)CC3)cc2)c1=O (stereo not shown) |
| HSP90B1 | ligand displacement | – | FP | – | – | > 50 µM | CCCc1cc2cc(-n3nc(C)c4c3CC(C)(C)CC4=O)cc(N[C@H]3CC[C@H](O)CC3)c2c(=O)[nH]1 |
| BACE1 | enzyme activity | inhibitor | FRET | pH 5 | – | 1100 µM | NC1=NCC(c2cccc3ccccc23)OC1 (stereo not shown) |
| Delta-aminolevulinic acid dehydratase C162A/K59N | enzyme activity | inhibitor | absorbance | pH 8 | with preincubation | 18 µM | CN1CCCN=C1/C=C/c1cccc(O)c1 |
| Serine/threonine-protein kinase mTOR (MTOR, Homo sapiens, UniProt P42345) | ligand displacement | – | TR-FRET | – | – | 0.0422 µM | Nc1ncc(-c2nc(N3CCOCC3)nc(N3C[C@H]4CC[C@@H](C3)O4)n2)c(C(F)F)n1 |
| Neuromedin-U receptor 2 (Mus musculus, UniProt Q8BZ39) | ligand displacement | – | radioligand | – | – | 9.12e-05 µM | CC(C)C[C@H](NC(=O)[C@H](Cc1ccccc1)NC(=O)[C@@H](N)Cc1ccc(O)cc1)C(=O)N[C@@H](Cc1ccccc1)C(=O)N[C@@H](CCCNC(=N)N)C(=O)N1CCC[C@H]1C(=O)N[C@@H](CCCNC(=N)N)C(=O)N[C@@H](CC(N)=O)C(N)=O |
| Histone acetyltransferase KAT5 (KAT5, Homo sapiens, UniProt Q92993) | enzyme activity | inhibitor | radiometric | – | – | > 100 µM | COc1ccc(S(=O)(=O)ON=C2C=C(C)C(=O)C(C)=C2)cc1 |
| HSP90B1 | ligand displacement | – | FP | – | – | 0.8 µM | CCCCn1c(Sc2ccc(Cl)cc2Cl)nc2c(N)ncnc21 |
| Kir3.1/Kir3.2 (Homo sapiens, UniProt P48051+P48549) | ion flux | inhibitor | – | – | – | 2.5 µM | CC(C)c1cc(NC(=O)Nc2ccc(F)c(F)c2)n(-c2ccccc2)n1 |
| Relaxin-3 receptor 1 (RXFP3, Homo sapiens, UniProt Q9NSD7) | cAMP | antagonist | TR-FRET | – | – | 1.49 µM | O=C(Nc1ccc(-c2nc(-c3ccc(Cl)cc3)no2)cc1)C1CC(=O)N(Cc2cccnc2)C1 (stereo not shown) |
| DNA polymerase iota (Homo sapiens, UniProt Q9UNA4) | enzyme activity | inhibitor | – | – | – | 0.081 µM | O=c1oc2c(O)c(O)cc3c(=O)oc4c(O)c(O)cc1c4c23 |
| Proto-oncogene tyrosine-protein kinase ROS (ROS1, Homo sapiens, UniProt P08922) | enzyme activity | inhibitor | – | – | – | 2.25 µM | CN1CCN(c2ccc(Nc3ncc4cc(C#N)c(=O)n(C5CCCC5)c4n3)cc2)CC1 |
| Neutrophil elastase (ELANE, Homo sapiens, UniProt P08246) | enzyme activity | inhibitor | fluorescence | – | – | 0.97 µM | Cc1cccc(C(=O)n2nc(Cl)c(=O)c3ccccc32)c1 |
| Delta-aminolevulinic acid dehydratase C162A/K59N | enzyme activity | inhibitor | absorbance | pH 8 | with preincubation | 2.1 µM | NC(=O)N/N=C/c1ccc([N+](=O)[O-])o1 |
| SWI/SNF-related matrix-associated actin-dependent regulator of chromatin subfamily A member 2, bromodomain (SMARCA2, Homo sapiens, UniProt P51531) | ligand displacement | – | TR-FRET | – | – | 0.67 µM | Cc1ncsc1-c1ccc(CNC(=O)[C@@H]2C[C@H](O)CN2C(=O)[C@@H](NC(=O)C2(F)CC2)C(C)(C)C)c(OCCOc2ccc(CN3CCN(c4cc(-c5ccccc5O)nnc4N)CC3)cc2)c1 |
| Serine/threonine-protein kinase B-raf (BRAF, Homo sapiens, UniProt P15056) | enzyme activity | inhibitor | – | – | – | > 0.5 µM | COc1ccc2c(Oc3ccc4c(C(=O)Nc5ccccc5N)cccc4c3)ccnc2c1 |
| SMUG1 (Homo sapiens, UniProt Q53HV7) | enzyme activity | inhibitor | – | – | – | > 100 µM | O=C(Nc1ccc(Cl)c(Cl)c1)N1CCC(n2c(=O)[nH]c3c(Br)cccc32)CC1 |
| BACE1 | enzyme activity | inhibitor | – | – | – | > 90 µM | CC(C)(O)C1Cc2c(cc3occ(-c4ccc(O)cc4)c(=O)c3c2O)O1 (stereo not shown) |
